Results: publication PMC6940675 (Molecular Therapy Oncolytics, 2019)
Where no end group is shown, it is not given here.

Experiments:
[1] = test system: brain glioma cell line, U87; test: MTT assay; format: cell-based; details: U87, 24-h incubation with peptide, triplicate, OD 550 nm
Method in brief: (§1)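 ATCC cells were maintained at 37°C, 5% CO2: U87 and A375 in DMEM with 10% FBS and 1% penicillin/streptomycin, MCF-7 in DMEM with 5% FBS. They were seeded at 5,000 cells/well and grown 24 h. Peptide came from a 10 mM stock diluted in medium; controls got PBS. MTT (5 mg/mL in PBS, pH 7.4) was added for 4 h, then formazan was dissolved in DMSO.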

[2] = test system: breast cancer cell line, MCF-7; test: MTT assay; format: cell-based; details: MCF-7, 24-h incubation with peptide, triplicate, OD 550 nm
Method in brief: as §1

[3] = test system: malignant melanoma cell line, A375; test: MTT assay; format: cell-based; details: A375, 24-h incubation with peptide, triplicate, OD 550 nm
Method in brief: as §1

[4] = Circular dichroism spectroscopy; format: physicochemical; details: CD, CDNN
Method in brief: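 POPE/POPG (7:3) dried from chloroform under N2 overnight, resuspended in PBS pH 7.4 and extruded through 0.1-μm membranes to form SUVs, used within 6 h. Peptide at 0.5 mM in PBS pH 7.4, alone or with SUVs. Spectra taken at 25°C from 250–190 nm in a 0.1-mm quartz cell, 1-nm steps, 60 nm/min. Each spectrum averaged three scans and was baseline-subtracted. Helix content estimated by CDNN 2.1.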

[5] = test system: MCF 7, A375 and U87 cancer cell lines; test: MTT assay, comparison over three cancer cell lines; format: cell-based; details: result in words
Method in brief: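 Lines used: MCF-7 (DMEM, 5% FBS) and A375 and U87 (DMEM, 10% FBS, penicillin/streptomycin). Seeded at 5,000 cells/well and grown 24 h. Peptides were diluted from 10 mM stock in medium; PBS served as control; triplicates. After 24 h exposure, MTT was added for 4 h at 37°C. Formazan was dissolved in DMSO and OD read at 550 nm.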

MCF-10A cells [6] = test: PI and Annexin V staining, fluorescent images; format: cell-based, human; details: 5.0 μM
Method in brief: (§2)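 MCF-7 (DMEM, 5% FBS) or MCF-10A (DMEM/F12 with horse serum, hydrocortisone, insulin, EGF, cholera toxin) seeded at 2 × 10^4 cells/well in 48-well plates and cultured 24 h. Peptide added, with PBS as negative control. After 1−3 h, Alexa Fluor 488 Annexin V (1:250 v/v) and PI (1:1,000 v/v) were added for 30 min at 37°C. Cells were then imaged by fluorescence microscopy.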

MCF-7 cells = test: PI and Annexin V staining, fluorescent images; format: cell-based; details: 5 μM, in comparison with AP1-Z1
Method in brief: as §2

HUVECs = test: Anti-angiogenesis assay; format: cell-based, human; details: 10.0 μM, 10−12 h, in comparison with the blank control (PBS), one-way ANOVA, Angiogenesis Analyzer for ImageJ
Method in brief: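 HUVECs grown in Medium 200 with low serum growth supplement at 37°C, 5% CO2. Matrigel thawed overnight at 4°C, added to μ-Slide wells and polymerised 30−60 min in a humidified incubator. HUVECs at 1 × 10^5 cells/mL were added and incubated 10−12 h at 37°C, 5% CO2, with a PBS-treated negative control. Tube formation was then imaged by fluorescence microscopy.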

MCF-10A cells [7] = test: Apoptosis assay, flow cytometry Annexin V/PI; format: cell-based, human; details: 5 μM, normal breast cell line
Method in brief: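 MCF-10A cells, a normal breast line, grown in DMEM/F12 with 5% horse serum, hydrocortisone, insulin, EGF and cholera toxin. Seeded at 2 × 10^5 cells/mL in 6-well plates and cultured 24 h before peptide exposure; PBS served as negative control. After 1−3 h, cells were washed in cold PBS and set to 1 × 10^6 cells/mL in Annexin-binding buffer. Stained with Alexa Fluor 488 Annexin V plus PI for 10 min at room temperature. Read by flow cytometry, excitation 488 nm, emission 530 and 575 nm.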

[8] = 0.5 mM peptide in 1× PBS buffer pH 7.4, 25°C, average of three scans

Row | Substance | IC50 [1] [µM] | IC50 [2] [µM] | IC50 [3] [µM] | α helix ratio [4, 8] [%] | further results
1 | FLFKLIKHAIKGLIKAFK-NH2 [AP1-Z5b] | 3.12 | 1.04 | 2.61 |  | 
2 | FLFKLIKKAIKKLIKAFK [AP1-Z7] |  |  |  | 16.16 | α helix ratio ([4]; 0.5 mM peptide in POPE/POPG (7:3) SUVs in 1× PBS, 3:1 lipid:peptide): 44.95%
3 | FLFKLIPKAIKGLIKAFK [AP1-Z5a] |  |  |  |  | IC50 relative to the other peptides [5]: relatively lower; apoptosis of MCF-10A cells (ANXA5/PI fluorescent images) (MCF-10A cells [6]): no significant change in the apoptosis; apoptosis of MCF-7 cells (ANXA5/PI fluorescent images) (MCF-7 cells): significantly induced the apoptosis; angiogenesis (tube formation of HUVECs) (HUVECs): significantly inhibited angiogenesis; apoptosis of MCF-10A cells (MCF-10A cells [7]): did not significantly promote the apoptosis
4 | FLFSLIKHAIKGLISAFK [AP1-Z3a] |  |  |  | 24.28 | 
5 | FLFSLIPHAISGLISAFK-NH2 [AP1-Z1] | 10.2 | 7.22 | 9.48 |  | 
